The values that follow come from publication PMC3857970 (European journal of medicinal chemistry, 2012).

pIC50: −log10 of the molar value. Some results are limits rather than exact numbers.

The first assay concerns the target recombinant human ALR2 (Homo sapiens, UniProt P15121). The assay is described as follows: ALR2 inhibition assay. The assay is classed as biochemical.
Details: not given
Consider `COc1cc(/C=C/C(=O)N2CCC=CC2=O)cc(OC)c1OC` [Compound 1, 5,6-Dihydro-1-((E)-3-(3,4,5-trimethoxyphenyl)acryloyl) pyridin-2(1H)-one], for which the “ALR2 inhibitory activity (in words)” value is listed as “moderate activity”. As a reminder, the pIC50 is −log10 of the IC50, conventionally taken in molar units. On to `COc1cc(C(CC(=O)N2CCC=CC2=O)c2c[nH]c3ccccc23)cc(OC)c1OC` (stereo not drawn) [Compound 2a, 1-(3-(1H-Indol-3-yl)-3-(3,4,5-trimethoxyphenyl)propanoyl)-5,6-dihydropyridin-2(1H)-one], for which the pIC50 is less than 3.30. For the compound `COc1cc(C(CC(=O)N2CCC=CC2=O)c2cn(C)c3ccccc23)cc(OC)c1OC` (stereo not drawn) [Compound 2b, 1-(3-(3,4,5-Trimethoxyphenyl)-3-(1-methyl-1H-indol-3-yl)propanoyl)-5,6-dihydropyridin-2(1H)-one], the pIC50 was 4.00. As for `COc1cc(C(CC(=O)N2CCC=CC2=O)c2c[nH]c3ccc(I)cc23)cc(OC)c1OC` (stereo not drawn) [Compound 2f, 1-(3-(5-Iodo-1H-indol-3-yl)-3-(3,4,5-trimethoxyphenyl)propanoyl)-5,6-dihydropyridin-2(1H)-one], the pIC50 is less than 3.30. For `COc1cc(C(CC(=O)N2CCC(c3c[nH]c4ccccc34)CC2=O)c2c[nH]c3ccccc23)cc(OC)c1OC` (stereo not drawn) [Compound 3a, 1-(3-(1H-Indol-3-yl)-3-(3,4,5-trimethoxyphenyl)propanoyl)-4-(1H-indol-3-yl)piperidin-2-one], the pIC50 is 4.10. For the compound `COc1cc(C(CC(=O)N2CCC(c3cn(C)c4ccccc34)CC2=O)c2cn(C)c3ccccc23)cc(OC)c1OC` (stereo not drawn) [Compound 3b, 1-(3-(3,4,5-Trimethoxyphenyl)-3-(1-methyl-1H-indol-3-yl)propanoyl)-4-(1-methyl-1H-indol-3-yl)piperidin-2-one], the negative-log IC50 (pIC50) was less than 3.30. Take `COc1cc(C(CC(=O)N2CCC(c3c[nH]c4ccc(I)cc34)CC2=O)c2c[nH]c3ccc(I)cc23)cc(OC)c1OC` (stereo not drawn) [Compound 3f, 1-(3-(5-Iodo-1H-indol-3-yl)-3-(3,4,5-trimethoxyphenyl)propanoyl)-4-(5-iodo-1H-indol-3-yl)piperidin-2-one]: the pIC50 is less than 3.30. As to `COc1cc(C(CC(=O)O)c2c(C)[nH]c3ccccc23)cc(OC)c1OC` (stereo not drawn) [Compound 4, 3-(3,4,5-Trimethoxyphenyl)-3-(2-methyl-1H-indol-3-yl) propanoic acid], the pIC50 is 4.14. On to `COC(=O)/C=C/c1cc(OC)c(OC)c(OC)c1` [Compound 5, (E)-Methyl 3-(3,4,5-trimethoxyphenyl)acrylate], for which the pIC50 was less than 3.30. Consider `O=C1C=CCCN1C(=O)C=Cc1ccccc1` [Compound 12, 1-Cinnamoyl-5,6-dihydropyridin-2(1H)-one], for which the pIC50 was less than 3.30.

Turning to `O=C1C=CCCN1C(=O)/C=C/c1cccc(C(F)(F)F)c1` [Compound 13, (E)-1-(3-(3-(Trifluoromethyl)phenyl)acryloyl)-5,6-dihydropyridin], the pIC50 is 3.40. For `COc1ccc(OC)c(/C=C/C(=O)N2CCC=CC2=O)c1` [Compound 14, (E)-1-(3-(2,5-Dimethoxyphenyl)acryloyl)-5,6-dihydropyridin-2(1H)-one], the pIC50 was less than 3.30. For `O=C1C=CCCN1C(=O)/C=C/c1ccc2c(c1)OCO2` [Compound 16, (E)-1-(3-(Benzo[d][1,3]dioxol-5-yl)acryloyl)-5,6-dihydropyridin-2(1H)-one], the pIC50 was less than 3.30. Still for that read-out and setting: in the case of `O=C1C=CCCN1C(=O)/C=C/c1ccc(Cl)cc1` [Compound 17, (E)-1-(3-(4-Chlorophenyl)acryloyl)-5,6-dihydropyridin-2(1H)-one] it was less than 3.30; in that of `O=C1C=CCCN1C(=O)/C=C/c1ccc2ccccc2c1` [Compound 18, (E)-1-(3-(Naphthalen-2-yl)acryloyl)-5,6-dihydropyridin-2(1H)-one], 3.46; in that of `O=C1C=CCCN1C(=O)/C=C/c1cccc(Oc2ccccc2)c1` [Compound 20, (E)-1-(3-(3-Phenoxyphenyl)acryloyl)-5,6-dihydropyridin-2(1H)-one], less than 3.30. Same read-out and setting: for `O=C1C=CCCN1C(=O)/C=C/c1cccs1` [Compound 22, (E)-1-(3-(Thiophen-2-yl)acryloyl)-5,6-dihydropyridin-2(1H)-one] the value was less than 3.30. On the same count and under the same terms, in the case of `O=C1C=CCCN1C(=O)/C=C/C=C/c1ccc2c(c1)OCO2` [Compound 30, 1-((2E,4E)-5-(Benzo[d][1,3]dioxol-5-yl)penta-2,4-dienoyl)-5,6-dihydropyridin-2(1H)-one] it was 3.30; in that of `COc1cc(/C=C/C(=O)N2CCC=C(C(O)c3ccc(F)cc3)C2=O)cc(OC)c1OC` (stereo not drawn) [Compound 32b, (E)-3-((4-Fluorophenyl)(hydroxy)methyl)-1-(3-(3,4,5-trimethoxyphenyl)acryloyl)-5,6-dihydropyridin-2(1H)-one], less than 3.30; in that of `COc1cc(/C=C/C(=O)N2CCC=C(C(O)c3ccccc3[N+](=O)[O-])C2=O)cc(OC)c1OC` (stereo not drawn) [Compound 32c, (E)-3-(Hydroxy(2-nitrophenyl)methyl)-1-(3-(3,4,5-trimethoxyphenyl)acryloyl)-5,6-dihydropyridin-2(1H)-one], less than 3.30.

Turning to `COc1cc(/C=C/C(=O)N2CCC=C(C(O)c3ccc([N+](=O)[O-])cc3)C2=O)cc(OC)c1OC` (stereo not drawn) [Compound 32d, (E)-3-(Hydroxy(4-nitrophenyl)methyl)-1-(3-(3,4,5-trimethoxyphenyl)acryloyl)-5,6-dihydropyridin-2(1H)-one], the pIC50 is less than 3.30.

Turning to `COc1cc(/C=C/C(=O)N2CCC=C(C(O)c3ccc(C#N)cc3)C2=O)cc(OC)c1OC` (stereo not drawn) [Compound 32e, (E)-4-(Hydroxy(2-oxo-1-(3-(3,4,5-trimethoxyphenyl)acryloyl)-1,2,5,6-tetrahydropyridin-3-yl)methyl)benzonitrile], the pIC50 is less than 3.30. Consider `COc1cc(/C=C/C(=O)N2CCC=C(C(O)c3ccccn3)C2=O)cc(OC)c1OC` (stereo not drawn) [Compound 32f, (E)-3-(Hydroxy(pyridin-2-yl)methyl)-1-(3-(3,4,5-trimethoxyphenyl)acryloyl)-5,6-dihydropyridin-2(1H)-one], for which the pIC50 is less than 3.30.

Turning to `COc1cc(/C=C/C(=O)N2CCC=C(C(O)c3ccc4ccccc4c3)C2=O)cc(OC)c1OC` (stereo not drawn) [Compound 32h, (E)-3-(Hydroxy(naphthalen-2-yl)methyl)-1-(3-(3,4,5-trimethoxyphenyl)acryloyl)-5,6-dihydropyridin-2(1H)-one], the negative logarithm of the IC50 (pIC50) was less than 3.30. `COc1cc(/C=C/C(=O)N2CCC=C(C(O)c3ccc(C)cc3)C2=O)cc(OC)c1OC` (stereo not drawn) [Compound 32i, (E)-3-(Hydroxy(p-tolyl)methyl)-1-(3-(3,4,5-trimethoxyphenyl)acryloyl)-5,6-dihydropyridin-2(1H)-one]: the pIC50 is less than 3.30. For the compound `COc1cc(/C=C/C(=O)N2CCC=C(C(O)c3ccccc3)C2=O)cc(OC)c1OC` (stereo not drawn) [Compound 32j, (E)-3-(Hydroxy(phenyl)methyl)-1-(3-(3,4,5-trimethoxyphenyl)acryloyl)-5,6-dihydropyridin-2(1H)-one], the pIC50 was less than 3.30.

For `COc1cc(/C=C/C(=O)N2CCCCC2)cc(OC)c1OC` [Compound 33, (E)-1-(Piperidin-1-yl)-3-(3,4,5-trimethoxyphenyl) prop-2-en-1-one], the pIC50 was less than 3.30.

As for `COc1cc(/C=C/C(=O)N2CCCC2=O)cc(OC)c1OC` [Compound 34, (E)-1-(3-(3,4,5-Trimethoxyphenyl)acryloyl)pyrrolidin-2-one], the pIC50 is less than 3.30. In the case of `COc1cc(/C=C/C(=O)n2c(=O)oc3ccccc32)cc(OC)c1OC` [Compound 35, (E)-3-(3-(3,4,5-Trimethoxyphenyl)acryloyl)benzo[d]oxazol-2(3H)-one], the pIC50 is less than 3.30.

Staying with this assay, now noted: Michael adducts from N-benzyl / phenyl indoles.
Take `COc1cc(C(CC(=O)N2CCC(c3cn(Cc4ccccc4)c4ccccc34)CC2=O)c2cn(Cc3ccccc3)c3ccccc23)cc(OC)c1OC` (stereo not drawn) [Compound 3c, 1-(3-(1-Benzyl-1H-indol-3-yl)-3-(3,4,5-trimethoxyphenyl)propanoyl)-4-(1-benzyl-1H-indol-3-yl)piperidin-2-one]: the “enhancement of ALR2 inhibitory activity” value was 40 folds. As for `COc1cc(C(CC(=O)N2CCC(c3c(-c4ccccc4)[nH]c4ccccc34)CC2=O)c2c(-c3ccccc3)[nH]c3ccccc23)cc(OC)c1OC` (stereo not drawn) [Compound 3e, 1-(3-(3,4,5-Trimethoxyphenyl)-3-(2-phenyl-1H-indol-3-yl)propanoyl)-4-(2-phenyl-1H-indol-3-yl)piperidin-2-one], the “enhancement of ALR2 inhibitory activity” value turned out to be 40 folds.

Still in this assay, the particulars now being: average of four experimental values.
For the compound `O=C1C=CCCN1C(=O)/C=C/c1ccc(Br)cc1` [Compound 15, (E)-1-(3-(4-Bromophenyl)acryloyl)-5,6-dihydropyridin-2(1H)-one], the pIC50 was 3.46.

On to `COc1cc(/C=C/C(=O)N2CCC=C(C(O)c3cccs3)C2=O)cc(OC)c1OC` (stereo not drawn) [Compound 32g, (E)-3-(Hydroxy(thiophen-2-yl)methyl)-1-(3-(3,4,5-trimethoxyphenyl)acryloyl)-5,6-dihydropyridin-2(1H)-one], for which the negative logarithm of the IC50 (pIC50) is less than 3.30.

The next assay has as its system human red blood cells (RBC). In words: Sorbitol accumulation in RBC under high glucose conditions. The assay is classed as cell-based. The conditions noted are these: ex vivo high glucose conditions. The method, boiled down: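 Fasted healthy male donors' heparinised blood; RBC washed three times in isotonic saline at 4 °C, resuspended in Krebs-Ringer bicarbonate pH 7.4 (5% CO2). Duplicates incubated 3 h, 37 °C, 5% CO2, with 5.5 or 55 mM glucose, with test compound at 1.4–20 µM. Cells homogenised in 0.8 M perchloric acid, spun, supernatant adjusted to pH 3.5 with K2CO3; sorbitol measured fluorometrically.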
Take `COc1ccc2[nH]cc(C(CC(=O)N3CCC=CC3=O)c3cc(OC)c(OC)c(OC)c3)c2c1` (stereo not drawn) [Compound 2j, 1-(3-(5-Methoxy-1H-indol-3-yl)-3-(3,4,5-trimethoxyphenyl)propanoyl)-5,6-dihydropyridin-2(1H)-one]: the “effect on sorbitol accumulation (in words)” value (from here on “effect”) was “inhibited the sorbitol accumulation”.

For `COc1cc(C(CC(=O)N2CCC(c3cn(Cc4ccccc4)c4ccccc34)CC2=O)c2cn(Cc3ccccc3)c3ccccc23)cc(OC)c1OC` (stereo not drawn) [Compound 3c, 1-(3-(1-Benzyl-1H-indol-3-yl)-3-(3,4,5-trimethoxyphenyl)propanoyl)-4-(1-benzyl-1H-indol-3-yl)piperidin-2-one], the “effect” value was “inhibited the sorbitol accumulation”. For `COc1cc(C(CC(=O)N2CCC(c3c(-c4ccccc4)[nH]c4ccccc34)CC2=O)c2c(-c3ccccc3)[nH]c3ccccc23)cc(OC)c1OC` (stereo not drawn) [Compound 3e, 1-(3-(3,4,5-Trimethoxyphenyl)-3-(2-phenyl-1H-indol-3-yl)propanoyl)-4-(2-phenyl-1H-indol-3-yl)piperidin-2-one], the “effect” value is “inhibited the sorbitol accumulation”.
